Test [1] has as its system Amaranthus retroflexus. Kind of test: Herbicidal activity against Amaranthus retroflexus assessed as growth inhibition at 150 g ai/ha using post-emergence protocol under greenhouse conditions measured 15 days after compound treatment. Format: functional. To be noted: 360 h, read-out: GI. An outline of the steps: (§1)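 Post-emergence greenhouse spray on pot-grown broadleaf weeds at the 2-leaf stage. Formulation concentrates were diluted with water. Soil was clay, pH 6.5, 1.6% organic matter, 37.3% clay particles, CEC 12.1 mol/kg. The rate was total active ingredient divided by pot surface area. Untreated seedlings and DMF-treated seedlings served as controls.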

In test [2] the test system is Setaria viridis. Kind of test: Herbicidal activity against Setaria viridis assessed as growth inhibition at 150 g ai/ha using post-emergence protocol under greenhouse conditions measured 15 days after compound treatment. The note with it: 360 h, read-out: GI. Format: functional. An outline of the steps:
(§2)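 Grass weeds were grown in pots in the greenhouse and sprayed post-emergence at the 1-leaf stage. The spray was formulation concentrate diluted in water. Soil was clay, pH 6.5, 1.6% organic matter, 37.3% clay particles, CEC 12.1 mol/kg. The g.ai/ha rate was active ingredient over pot surface area. Controls were untreated and DMF-treated seedlings.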

The subject of test [3] is Chenopodium album. Kind of test: Herbicidal activity against Chenopodium album assessed as growth inhibition at 150 g ai/ha using post-emergence protocol under greenhouse conditions measured 15 days after compound treatment. To be noted: 360 h, read-out: GI. It is filed as functional. The procedure, abridged: as §1
For test [4], the system named is Echinochloa crus-galli. Kind of test: Herbicidal activity against Echinochloa crus-galli (barnyard grass) assessed as growth inhibition at 150 g ai/ha using post-emergence protocol under greenhouse conditions measured 15 days after compound treatment. It is filed as functional. The note with it: 360 h, read-out: GI. An outline of the steps:
as §2

Test [5] relates to Eclipta prostrata. Kind of test: Herbicidal activity against Eclipta prostrata assessed as growth inhibition at 150 g ai/ha using post-emergence protocol under greenhouse conditions measured 15 days after compound treatment. Format: functional. The note with it: 360 h, read-out: GI. The procedure, abridged: as §1
Test [6] deals with T1, Protoporphyrinogen oxidase (Homo sapiens, UniProt P50336).
T1 sequence (P50336 whole entry): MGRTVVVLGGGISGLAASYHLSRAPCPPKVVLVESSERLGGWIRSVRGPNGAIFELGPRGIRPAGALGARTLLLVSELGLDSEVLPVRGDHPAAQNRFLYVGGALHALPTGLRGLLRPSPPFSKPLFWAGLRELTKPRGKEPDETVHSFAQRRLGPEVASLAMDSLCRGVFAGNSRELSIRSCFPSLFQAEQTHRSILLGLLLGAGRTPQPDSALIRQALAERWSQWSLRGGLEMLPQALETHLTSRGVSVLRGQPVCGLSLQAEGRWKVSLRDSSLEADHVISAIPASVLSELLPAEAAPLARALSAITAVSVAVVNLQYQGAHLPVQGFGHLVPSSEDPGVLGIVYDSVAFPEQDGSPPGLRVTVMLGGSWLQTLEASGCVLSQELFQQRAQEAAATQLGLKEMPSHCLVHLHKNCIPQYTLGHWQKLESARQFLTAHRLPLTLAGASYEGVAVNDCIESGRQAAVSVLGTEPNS
Kind of test: Inhibition of Homo sapiens (human) protoporphyrinogen oxidase.

In test [7] the test system is Digitaria sanguinalis. In words: Herbicidal activity against Digitaria sanguinalis (hairy crabgrass) assessed as growth inhibition at 150 g ai/ha using post-emergence protocol under greenhouse conditions measured 15 days after compound treatment. It is filed as functional. To be noted: 360 h, read-out: GI. The procedure, abridged:
as §2

For test [8], the system named is Brassica juncea. Kind of test: Herbicidal activity against Brassica juncea assessed as growth inhibition at 150 g ai/ha using post-emergence protocol under greenhouse conditions measured 15 days after compound treatment. It is filed as functional. The note with it: 360 h, read-out: GI. An outline of the steps:
as §1

The values below come from ChEMBL document CHEMBL3046018, “Design, syntheses and 3D-QSAR studies of novel N-phenyl pyrrolidin-2-ones and N-phenyl-1H-pyrrol-2-ones as protoporphyrinogen oxidase inhibitors” (Bioorg Med Chem, 2010).

In the case of `COc1cc(N2C(=O)C3CCCCC3C2=O)c(F)cc1Cl` (configuration not stated), the inhibition of growth at 150 g/ha in test [1] was 100%; in test [2] it was 50%; in test [3], < 50%; in test [4] it was 50%; in test [5], 50%; in test [7] it was 50%. Also, the inhibition of growth at 150 g/ha in test [8] worked out at 50%. The Ki in test [6] (read-out: Ki) was found to be 8.22 µM.

`CCOC(=O)COc1cc(N2C(=O)C3CCCCC3C2=O)c(F)cc1Cl` (configuration not stated): the inhibition of growth at 150 g/ha in test [1], in test [2], in test [3], in test [4], in test [5] and in test [7] was < 50% each time. Besides, the inhibition of growth at 150 g/ha in test [8] was < 50%. The Ki in test [6] (read-out: Ki) came to 15.2 µM.

`CCOC(=O)C(C)Oc1cc(N2C(=O)C3CCCCC3C2=O)c(F)cc1Cl` (configuration not stated): the inhibition of growth at 150 g/ha in test [1] is 100%; in test [2], < 50%; in test [3], 50%; in test [4] it was < 50%; in test [5] it was > 80%; in test [7] it was < 50%. Also, the inhibition of growth at 150 g/ha in test [8] amounted to 50%. Further, the Ki in test [6] (read-out: Ki) was 3.3 µM.

Consider `O=C1C2CCCCC2C(O)N1c1cc(OC2CCCC2)c(Cl)cc1F` (configuration not stated), for which the inhibition of growth at 150 g/ha in test [1], in test [2], in test [3], in test [4], in test [5] and in test [7] was < 50% throughout. For the same compound, the inhibition of growth at 150 g/ha in test [8] was < 50%. Moreover, in test [6] (read-out: Ki), the Ki was determined as 24.6 µM.

`CC(C)Oc1cc(N2C(=O)C3CCCCC3C2O)c(F)cc1Cl` (configuration not stated): the inhibition of growth at 150 g/ha in test [1], in test [2], in test [3], in test [4], in test [5] and in test [7] was < 50% in each case. Further, the inhibition of growth at 150 g/ha in test [8] was < 50%. Also, in test [6] (read-out: Ki), the Ki was 47.4 µM.

As to `COc1cc(N2C(=O)C3CCCCC3C2O)c(F)cc1Cl` (configuration not stated), the inhibition of growth at 150 g/ha in test [1], in test [2], in test [3], in test [4], in test [5] and in test [7] was < 50% each time. In test [8], the inhibition of growth at 150 g/ha is < 50%. Also, the Ki in test [6] (read-out: Ki) stood at 131 µM.

Take `CCOC(=O)COc1cc(N2C(=O)C3CCCCC3C2O)c(F)cc1Cl` (configuration not stated): the inhibition of growth at 150 g/ha in test [1], in test [2], in test [3], in test [4], in test [5] and in test [7] was < 50% throughout. In addition, the inhibition of growth at 150 g/ha in test [8] is < 50%. Also, the Ki in test [6] (read-out: Ki) was determined as 124 µM.

Take `CCOC(=O)C(C)Oc1cc(N2C(=O)C3CCCCC3C2O)c(F)cc1Cl` (configuration not stated): the inhibition of growth at 150 g/ha in test [1], in test [2], in test [3], in test [4], in test [5] and in test [7] was < 50% each time. For the same compound, the inhibition of growth at 150 g/ha in test [8] is < 50%. Besides, the Ki in test [6] (read-out: Ki) stood at 48.1 µM.

For the compound `C#CCOc1cc(N2C(=O)C3CCCCC3C2O)c(F)cc1Cl` (configuration not stated), the inhibition of growth at 150 g/ha in test [1], in test [2], in test [3], in test [4], in test [5] and in test [7] was < 50% in each case. In test [8], the inhibition of growth at 150 g/ha is < 50%. In test [6] (read-out: Ki), the Ki was 63.6 µM.

As for `C=CCOc1cc(N2C(=O)C3CCCCC3C2O)c(F)cc1Cl` (configuration not stated), the inhibition of growth at 150 g/ha in test [1], in test [2], in test [3], in test [4], in test [5] and in test [7] was < 50% each time. Besides, in test [8], the inhibition of growth at 150 g/ha was < 50%. Also, the results for the Ki in test [6] (read-out: Ki) and in test [6] (read-out: pKi (converted)) were 44.8 µM and 45.7 µM, respectively.

Take `CC(C)Oc1cc(N2CC3=C(CCCC3)C2=O)c(F)cc1Cl`: the inhibition of growth at 150 g/ha in test [1] was 100%; in test [2], 50%; in test [3] it was > 80%; in test [4] it was < 50%; in test [5], > 80%; in test [7] it was < 50%. Further, the inhibition of growth at 150 g/ha in test [8] was > 80%. Also, the Ki in test [6] (read-out: Ki) came out at 0.69 µM.

Regarding `Nc1cc(N2CC3=C(CCCC3)C2=O)ccc1Cl`, the inhibition of growth at 150 g/ha in test [1], in test [2], in test [3], in test [4], in test [5] and in test [7] was < 50% throughout. The inhibition of growth at 150 g/ha in test [8] was < 50%. For the same compound, the Ki in test [6] (read-out: Ki) worked out at 27.6 µM.
